The species named for experiment [1] is Homo sapiens. Put plainly: Selectivity index, ratio of Ki for displacement of [3H]-Pentazocine from sigma 1 receptor (unknown origin) expressed in HEK293T cell membranes to KI for displacement of [3H]-DTG from sigma 2 receptor (unknown origin) expressed in HEK293T cell membranes. In short, it runs like this:
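Sigma-1 and sigma-2 binding was run by the NIMH Psychoactive Drug Screening Program. pKi is the mean of three independent experiments, each done at least in triplicate. The index is the ratio of the two receptor Ki values.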

Experiment [2] deals with Sigma non-opioid intracellular receptor 1 (Homo sapiens, UniProt Q99720). Put plainly: Displacement of [3H]-Pentazocine from sigma 1 receptor (unknown origin) expressed in HEK293T cell membranes.
Experiment [3] in a line: Displacement of [3H]-DTG from sigma 2 receptor (unknown origin) expressed in HEK293T cell membranes. Also noted: species or system Homo sapiens.
The subject of experiment [4] is MDA-MB-231. Briefly: Cytotoxicity against human MDA-MB-231 cells assessed as reduction in cell viability incubated for 72 hrs by resazurin reagent based fluorescent assay. Type of experiment: functional. As to conditions: MDA-MB-231, 72 h. In short, it runs like this: (§1)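 Cells seeded at 20,000 per well, attached overnight in experimental medium with 5% FBS at 37 °C, then exposed to varying concentrations of σ2 ligands in 1:9 DMSO/acetone (cisplatin in 0.9% saline) for 24, 48 or 72 h, with re-dosing every 24 h. Matched vehicle controls. Read-out is 0.02% resazurin for 2-3 h, fluorescence ex 560/em 590 nm, viability as % of control. IC50 from non-linear regression of log concentration.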
Background: Alamar Blue is a resazurin reagent that responds to reducing activity.

In experiment [5] the test system is HEK293. Briefly: Cytotoxicity against HEK293 cells assessed as reduction in cell viability incubated for 72 hrs by resazurin reagent based fluorescent assay. Particulars: Homo sapiens, HEK293, 72 h. In short, it runs like this: as §1
The subject of experiment [6] is MDA-MB-231. Briefly: Cytotoxicity against human MDA-MB-231 cells assessed as reduction in cell viability incubated for 48 hrs by resazurin reagent based fluorescent assay. It counts as functional. As to conditions: MDA-MB-231, 48 h. In short, it runs like this:
as §1

Experiment [7] has as its system MDA-MB-231. Briefly: Cytotoxicity against human MDA-MB-231 cells assessed as reduction in cell viability incubated for 24 hrs by resazurin reagent based fluorescent assay. It counts as functional. As to conditions: MDA-MB-231, 24 h. In short, it runs like this:
as §1

Experiment [8] concerns A549. Put plainly: Cytotoxicity against human A549 cells assessed as reduction in cell viability resazurin reagent based fluorescent assay. Type of experiment: functional. In short, it runs like this:
as §1

Experiment [9] has as its system MIA PaCa-2. Put plainly: Cytotoxicity against human MIAPaCa2 cells assessed as reduction in cell viability resazurin reagent based fluorescent assay. Type of experiment: functional. In short, it runs like this:
as §1

The subject of experiment [10] is PANC-1. Put plainly: Cytotoxicity against human PANC1 cells assessed as reduction in cell viability resazurin reagent based fluorescent assay. Type of experiment: functional. In short, it runs like this:
as §1

Experiment [11] relates to MDA-MB-468. Put plainly: Cytotoxicity against human MDA-MB-468 cells assessed as reduction in cell viability resazurin reagent based fluorescent assay. It counts as functional. In short, it runs like this: as §1
For experiment [12], the system named is PC-3. Briefly: Cytotoxicity against human PC3 cells assessed as reduction in cell viability resazurin reagent based fluorescent assay. Type of experiment: functional. In short, it runs like this:
as §1

For experiment [13], the system named is MCF-10A. Briefly: Cytotoxicity against human MCF10A cells assessed as reduction in cell viability resazurin reagent based fluorescent assay. In short, it runs like this: as §1

Sigma non-opioid intracellular receptor 1, sequence (Q99720 whole entry): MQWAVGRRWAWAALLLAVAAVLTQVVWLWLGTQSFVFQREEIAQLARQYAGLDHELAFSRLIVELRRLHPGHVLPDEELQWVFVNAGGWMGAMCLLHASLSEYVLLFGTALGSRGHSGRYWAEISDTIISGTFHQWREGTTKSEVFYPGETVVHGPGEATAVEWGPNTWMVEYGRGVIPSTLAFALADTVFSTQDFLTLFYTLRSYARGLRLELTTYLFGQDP

Take `O=C1c2ccccc2CC1CCN1CCCN(c2ccc(Cl)cc2)CC1` (stereo not drawn): in [1], the Ratio Ki came to 4.8. Besides, the Ki in experiment [2] was found to be 0.021 µM; in experiment [3] it was 0.0044 µM.
On to `O=C1c2ccc(F)cc2CC1CCN1CCCN(c2ccc(Cl)cc2)CC1` (stereo not drawn), for which the Ratio Ki in experiment [1] came out at 105. Further, the IC50 in experiment [4] was found to be 20.1 µM; in experiment [5] it was 41.3 µM; in [6] it was 23.5 µM; in experiment [7], 33.6 µM. The Ki in experiment [2] was found to be 0.063 µM; in [3] it was 0.0006 µM. In [3], this molecule gave a pKi of 9.22.
For the molecule `O=C1c2ccc(Cl)cc2CC1CCN1CCCN(c2ccc(Cl)cc2)CC1` (stereo not drawn), the Ratio Ki in experiment [1] amounted to 1.4. This molecule showed an inhibition constant (Ki) in experiment [2] of 0.026 µM. In [3], this molecule returned a Ki of 0.019 µM and a pKi of 7.72.
The matching figures for `O=C1C(CCN2CCCN(c3ccc(Cl)cc3)CC2)=Cc2cc(F)ccc21`: 3.9, 0.078 µM, 0.02 µM and 7.7.
For `O/N=C1/c2ccc(F)cc2CC1CCN1CCCN(c2ccc(Cl)cc2)CC1` (stereo not drawn), in experiment [1], the Ratio Ki was 0.7. Also, the IC50 in experiment [8] is above 200 µM; in experiment [9] it was 10 µM; in experiment [6] it was 8 µM; in [10], 76 µM. Also, the results for the Ki in experiment [2] and in [3] were 0.277 µM and 0.407 µM, respectively. The molecule also gave a pKi in [3] of 6.4.
For `O=C1c2ccc(F)cc2CC1CCN1CCCN(c2ccc(Cl)cn2)CC1` (stereo not drawn), in experiment [1], the Ratio Ki was determined as 22.9. Moreover, the IC50 in [8] turned out to be 52 µM; in experiment [9], 42 µM; in experiment [6], 58 µM; in experiment [10], 51 µM. In addition, the results for the Ki in [2] and in experiment [3] were 0.016 µM and 0.0007 µM, respectively. In [3], this molecule returned a pKi of 9.13.
For `O=C1C(CCN2CCCN(c3ccc(Cl)cc3)CC2)=Cc2cc(Cl)ccc21`, the Ratio Ki in [1] stood at 0.4. In experiment [2], the Ki worked out at 0.0049 µM. In experiment [3], this molecule showed a Ki of 0.013 µM and a pKi of 7.9.
Regarding `O/N=C(\CCCN1CCCN(c2ccc(Cl)cc2)CC1)c1ccc(F)cc1`, the Ratio Ki in experiment [1] was found to be 1.5. In addition, the IC50 in experiment [8] is 5.8 µM; in experiment [11] it was 4 µM; in experiment [9] it was 1.5 µM; in experiment [4] it was 7 µM; in experiment [12], 6.9 µM; in experiment [13] it was 20 µM. The IC50 in [6] was 8 µM; in [10], 0.14 µM; in experiment [7] it was 17 µM. For the same molecule, the results for the Ki in experiment [2] and in experiment [3] were 0.0051 µM and 0.0035 µM, respectively. Also, in experiment [3], the negative-log Ki (pKi) came out at 8.46.
In the case of `O=C1c2ccc(Cl)cc2CC1CCN1CCN(c2ccc(Cl)cc2)CC1` (stereo not drawn), the Ratio Ki in experiment [1] was found to be 1.2. The molecule further yielded a Ki in experiment [2] of 0.021 µM. In addition, in experiment [3], the Ki stood at 0.018 µM and the pKi was 7.74.
Take `Fc1ccc2c(c1)CC(CCN1CCCN(c3ccccn3)CC1)C2` (stereo not drawn): in [1], the Ratio Ki is 15.7. The molecule further registered a Ki in experiment [2] of 0.022 µM. For the same molecule, in experiment [3], the Ki is 0.0014 µM and the pKi turned out to be 8.85.
As to `O=C1c2ccc(F)cc2CC1CCN1CCCN(c2ccccn2)CC1` (stereo not drawn), the Ratio Ki in experiment [1] stood at 24.4. For the same molecule, the affinity in [2], expressed as Ki, was 0.044 µM. In [3], the Ki was 0.0018 µM and the pKi is given as 8.75.
With `O=C(CCCN1CCCN(c2ccc(Cl)cc2)CC1)c1ccc(F)cc1`, the IC50 in experiment [8] was found to be 6.2 µM; in [11], 5 µM; in experiment [9] it was 2 µM; in experiment [4], 15 µM; in experiment [12] it was 8.2 µM; in [13] it was 22 µM. Moreover, the figures for the IC50 in experiment [6], in experiment [10] and in experiment [7] were 18 µM, 0.4 µM and 36 µM, respectively.

For orientation: Ki means the dissociation constant of the complex between target and ligand, obtained from inhibition or displacement. A low value points to tighter binding. In general, IC50 refers to the midpoint of a concentration-inhibition curve. A word on the pKi: it is the negative decadic logarithm of the Ki, by convention in mol/L.
